Results as given in ChEMBL document CHEMBL5058577, “EUbOPEN Chemogenomics Library 2 (Multiplex)” (2022).

Tested on: Fibroblast
Test: Multiplex assay against human fibroblast
Format: toxicity, cell-based
How it was run: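 Tubulin, mitochondrial-mass and membrane-permeability phenotypes are per cents of healthy-nucleus cells. Cells were gated by CellPathfinder machine learning into Hoechst high-intensity objects or normal cells, normal cells into healthy, pyknosed or fragmented nuclei, and pyknosed cells into mitotic or apoptotic. Before that, live cells stained at seeding with Hoechst33342, BioTracker Green Microtubule Cytoskeleton Dye, MitoTracker Red and Annexin V Alexa Fluor 680 were imaged on a CQ1 microscope at 37°C and 5% CO2 after compound addition.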

[1] = 12 h, 1 µM, compound concentration 1 uM, replicate 1
[2] = 12 h, 1 µM, compound concentration 1 uM, replicate 2
[3] = 12 h, 10 µM, compound concentration 10 uM, replicate 1
[4] = 12 h, 10 µM, compound concentration 10 uM, replicate 2
[5] = 24 h, 1 µM, compound concentration 1 uM, replicate 1
[6] = 24 h, 1 µM, compound concentration 1 uM, replicate 2
[7] = 24 h, 10 µM, compound concentration 10 uM, replicate 1
[8] = 24 h, 10 µM, compound concentration 10 uM, replicate 2
[9] = 48 h, 1 µM, compound concentration 1 uM, replicate 1
[10] = 48 h, 1 µM, compound concentration 1 uM, replicate 2
[11] = 48 h, 10 µM, compound concentration 10 uM, replicate 1
[12] = 48 h, 10 µM, compound concentration 10 uM, replicate 2

For `O=c1nc2[nH]c3ccccc3nc-2c(=O)[nH]1` [ALLOXAZINE], the “Population Apoptotic (%)” value [1] was 56%, the “Population Fragmented Nuclei (%)” value [1] was 16% and the “Population Healthy Nuclei (%)” value [1] was 67%. For the same compound, the “Population Hoechst High Intensity Objects (%)” value [1] was 5%, the “Population Membrane Permeable-Phenotype (%)” value [1] was 0% and the “Population Mitochondria Different-Phenotype (%)” value [1] was 2%. The “Population Mitotic Cells (%)” value [1] was 43%, the “Population Normal (%)” value [1] was 94% and the “Population Pyknosed Nuclei (%)” value [1] was 16%. For the same compound, the “Population Tubulin-Different-Phenotype (%)” value [1] was 23%, the “Total Cell Count” value [1] was 193 and the “Population Apoptotic (%)” value [2] was 37%. The “Population Fragmented Nuclei (%)” value [2] was 26%, the “Population Healthy Nuclei (%)” value [2] was 50% and the “Population Hoechst High Intensity Objects (%)” value [2] was 3%. For the same compound, the “Population Membrane Permeable-Phenotype (%)” value [2] was 6%, the “Population Mitochondria Different-Phenotype (%)” value [2] was 3% and the “Population Mitotic Cells (%)” value [2] was 62%. The “Population Normal (%)” value [2] was 96%, the “Population Pyknosed Nuclei (%)” value [2] was 23% and the “Population Tubulin-Different-Phenotype (%)” value [2] was 33%. For the same compound, the “Total Cell Count” value [2] was 131, the “Population Apoptotic (%)” value [3] was 33% and the “Population Fragmented Nuclei (%)” value [3] was 23%. For the same compound, the “Population Healthy Nuclei (%)” value [3] was 60%, the “Population Hoechst High Intensity Objects (%)” value [3] was 4% and the “Population Membrane Permeable-Phenotype (%)” value [3] was 3%. For the same compound, the “Population Mitochondria Different-Phenotype (%)” value [3] was 5%, the “Population Mitotic Cells (%)” value [3] was 66% and the “Population Normal (%)” value [3] was 95%. The “Population Pyknosed Nuclei (%)” value [3] was 15%, the “Population Tubulin-Different-Phenotype (%)” value [3] was 23% and the “Total Cell Count” value [3] was 158. For the same compound, the “Population Apoptotic (%)” value [4] was 41%, the “Population Fragmented Nuclei (%)” value [4] was 41% and the “Population Healthy Nuclei (%)” value [4] was 38%. For the same compound, the “Population Hoechst High Intensity Objects (%)” value [4] was 1%, the “Population Mitochondria Different-Phenotype (%)” value [4] was 15% and the “Population Mitotic Cells (%)” value [4] was 58%. The “Population Normal (%)” value [4] was 98%, the “Population Pyknosed Nuclei (%)” value [4] was 20% and the “Population Tubulin-Different-Phenotype (%)” value [4] was 57%. For the same compound, the “Total Cell Count” value [4] was 86, the “Population Apoptotic (%)” value [5] was 52% and the “Population Fragmented Nuclei (%)” value [5] was 17%. For the same compound, the “Population Healthy Nuclei (%)” value [5] was 69%, the “Population Hoechst High Intensity Objects (%)” value [5] was 3% and the “Population Membrane Permeable-Phenotype (%)” value [5] was 0%. For the same compound, the “Population Mitochondria Different-Phenotype (%)” value [5] was 2%, the “Population Mitotic Cells (%)” value [5] was 47% and the “Population Normal (%)” value [5] was 96%. The “Population Pyknosed Nuclei (%)” value [5] was 12%, the “Population Tubulin-Different-Phenotype (%)” value [5] was 21% and the “Total Cell Count” value [5] was 190. The “Population Apoptotic (%)” value [6] was 36%, the “Population Fragmented Nuclei (%)” value [6] was 31% and the “Population Healthy Nuclei (%)” value [6] was 41%. The “Population Hoechst High Intensity Objects (%)” value [6] was 4%, the “Population Membrane Permeable-Phenotype (%)” value [6] was 2% and the “Population Mitochondria Different-Phenotype (%)” value [6] was 0%. The “Population Mitotic Cells (%)” value [6] was 63%, the “Population Normal (%)” value [6] was 95% and the “Population Pyknosed Nuclei (%)” value [6] was 27%. For the same compound, the “Population Tubulin-Different-Phenotype (%)” value [6] was 31%, the “Total Cell Count” value [6] was 114 and the “Population Apoptotic (%)” value [7] was 47%. For the same compound, the “Population Fragmented Nuclei (%)” value [7] was 19%, the “Population Healthy Nuclei (%)” value [7] was 64% and the “Population Hoechst High Intensity Objects (%)” value [7] was 3%. For the same compound, the “Population Membrane Permeable-Phenotype (%)” value [7] was 0%, the “Population Mitochondria Different-Phenotype (%)” value [7] was 2% and the “Population Mitotic Cells (%)” value [7] was 52%. The “Population Normal (%)” value [7] was 96%, the “Population Pyknosed Nuclei (%)” value [7] was 15% and the “Population Tubulin-Different-Phenotype (%)” value [7] was 22%. The “Total Cell Count” value [7] was 153, the “Population Apoptotic (%)” value [8] was 64% and the “Population Fragmented Nuclei (%)” value [8] was 45%. For the same compound, the “Population Healthy Nuclei (%)” value [8] was 32%, the “Population Mitochondria Different-Phenotype (%)” value [8] was 7% and the “Population Mitotic Cells (%)” value [8] was 35%. The “Population Pyknosed Nuclei (%)” value [8] was 21%, the “Population Tubulin-Different-Phenotype (%)” value [8] was 50% and the “Total Cell Count” value [8] was 82. For the same compound, the “Population Apoptotic (%)” value [9] was 71%, the “Population Fragmented Nuclei (%)” value [9] was 14% and the “Population Healthy Nuclei (%)” value [9] was 72%. For the same compound, the “Population Hoechst High Intensity Objects (%)” value [9] was 9%, the “Population Membrane Permeable-Phenotype (%)” value [9] was 0% and the “Population Mitochondria Different-Phenotype (%)” value [9] was 1%. The “Population Mitotic Cells (%)” value [9] was 28%, the “Population Normal (%)” value [9] was 90% and the “Population Pyknosed Nuclei (%)” value [9] was 13%. For the same compound, the “Population Tubulin-Different-Phenotype (%)” value [9] was 23%, the “Total Cell Count” value [9] was 178 and the “Population Apoptotic (%)” value [10] was 39%. For the same compound, the “Population Fragmented Nuclei (%)” value [10] was 30%, the “Population Healthy Nuclei (%)” value [10] was 48% and the “Population Hoechst High Intensity Objects (%)” value [10] was 3%. The “Population Membrane Permeable-Phenotype (%)” value [10] was 9%, the “Population Mitotic Cells (%)” value [10] was 60% and the “Population Normal (%)” value [10] was 96%. The “Population Pyknosed Nuclei (%)” value [10] was 20%, the “Population Tubulin-Different-Phenotype (%)” value [10] was 56% and the “Total Cell Count” value [10] was 114. For the same compound, the “Population Apoptotic (%)” value [11] was 55%, the “Population Fragmented Nuclei (%)” value [11] was 26% and the “Population Healthy Nuclei (%)” value [11] was 61%. For the same compound, the “Population Hoechst High Intensity Objects (%)” value [11] was 6%, the “Population Membrane Permeable-Phenotype (%)” value [11] was 2% and the “Population Mitochondria Different-Phenotype (%)” value [11] was 3%. The “Population Mitotic Cells (%)” value [11] was 44%, the “Population Normal (%)” value [11] was 93% and the “Population Pyknosed Nuclei (%)” value [11] was 11%. The “Population Tubulin-Different-Phenotype (%)” value [11] was 29%, the “Total Cell Count” value [11] was 164 and the “Population Apoptotic (%)” value [12] was 45%. The “Population Fragmented Nuclei (%)” value [12] was 49%, the “Population Healthy Nuclei (%)” value [12] was 36% and the “Population Hoechst High Intensity Objects (%)” value [12] was 2%. The “Population Membrane Permeable-Phenotype (%)” value [12] was 3%, the “Population Mitochondria Different-Phenotype (%)” value [12] was 17% and the “Population Mitotic Cells (%)” value [12] was 54%. The “Population Normal (%)” value [12] was 97%, the “Population Pyknosed Nuclei (%)” value [12] was 13% and the “Population Tubulin-Different-Phenotype (%)” value [12] was 51%. For the same compound, the “Total Cell Count” value [12] was 81.
